The values below come from article PMC4443282 (Molecules and Cells, 2015).

Data set [1] deals with T1, Y30F/Y55F/Y115F/D38N KSI (Pseudomonas putida, UniProt P07445, D40N/Y119F/Y32F/Y57F).
T1 sequence (P07445 1-131 Y32F/D40N/Y57F/Y119F): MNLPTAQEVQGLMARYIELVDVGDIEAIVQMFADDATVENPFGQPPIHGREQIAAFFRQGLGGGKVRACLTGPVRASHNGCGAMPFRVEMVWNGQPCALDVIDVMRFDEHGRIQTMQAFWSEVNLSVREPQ
The experiment in a line: KD by quenching of intrinsic tryptophan fluorescence of KSI. Format: binding.

The subject of data set [2] is Y30F/Y55F/Y115F/D38N KSI. Described as above. Format: binding, Pseudomonas putida. The settings on record: relative to D38N KSI.
For the next data set, the target named is T2, Y115F/D38N KSI (Pseudomonas putida, UniProt P07445, D40N/Y119F).
T2 sequence (P07445 1-131 D40N/Y119F): T1 sequence (P07445 1-131 Y32F/D40N/Y57F/Y119F) with F32Y, F57Y
Described as above. Format: binding.

In a further data set the target is T3, Y55F/D38N KSI (Pseudomonas putida, UniProt P07445, D40N/Y57F).
T3 sequence (P07445 1-131 D40N/Y57F): T1 sequence (P07445 1-131 Y32F/D40N/Y57F/Y119F) with F32Y, F119Y
The data set is described as above. Format: binding.

For a further data set, the target named is T4, Y30F/D38N KSI (Pseudomonas putida, UniProt P07445, D40N/Y32F).
T4 sequence (P07445 1-131 Y32F/D40N): T1 sequence (P07445 1-131 Y32F/D40N/Y57F/Y119F) with F57Y, F119Y
The description is as above. Format: binding.

A further data set has as its target T5, D38N KSI (Pseudomonas putida, UniProt P07445, D40N).
T5 sequence (P07445 1-131 D40N): T1 sequence (P07445 1-131 Y32F/D40N/Y57F/Y119F) with F32Y, F57Y, F119Y
The experiment in a line: KD by quenching of intrinsic tryptophan fluorescence of KSI. Format: binding. The method, boiled down:
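Mutant KSI was expressed in E. coli BL21(DE3) and purified to a single SDS-PAGE band. Steroid ligand in DMSO was titrated successively into KSI in 10 mM potassium phosphate with 10% DMSO. Intrinsic fluorescence was read at ex 295/em 315 nm and corrected for dilution. KD was fitted to a binding equation using total steroid and KSI concentrations. Mean ± SD of three independent experiments.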

Another data set concerns the target T6, Y30F/Y55F/D38N KSI (Pseudomonas putida, UniProt P07445, D40N/Y32F/Y57F).
T6 sequence (P07445 1-131 Y32F/D40N/Y57F): T1 sequence (P07445 1-131 Y32F/D40N/Y57F/Y119F) with F119Y
The experiment in a line: KD by quenching of intrinsic tryptophan fluorescence of KSI. Format: binding.

A further data set relates to wild-type KSI. The experiment in a line: Kinetic parameters kcat and KM for steroid substrate. Format: biochemical, Pseudomonas putida. The settings on record: relative to wild type.
Data set [3] relates to Y30F KSI. As to conditions: ref Kim et al., 2000; cited from earlier work.
The subject of data set [4] is Y30F KSI. The experiment in a line: Kinetic parameters kcat and KM for steroid substrate. The settings on record: relative to wild type. Format: biochemical, Pseudomonas putida.
Another data set deals with Y30F/Y55F KSI. The data set is described as above. As to conditions: relative to wild type. Format: biochemical, Pseudomonas putida.
A further data set concerns the target T7, Y115F KSI (Pseudomonas putida, UniProt P07445, Y119F).
T7 sequence (P07445 1-131 Y119F): T1 sequence (P07445 1-131 Y32F/D40N/Y57F/Y119F) with F32Y, N40D, F57Y
Described as above. Format: biochemical.

In data set [5] the test system is Y55F KSI. The settings on record: ref Kim et al., 2000; cited from earlier work.
A further data set deals with T8, Y30F/Y55F/Y115F KSI (Pseudomonas putida, UniProt P07445, Y119F/Y32F/Y57F).
T8 sequence (P07445 1-131 Y32F/Y57F/Y119F): T1 sequence (P07445 1-131 Y32F/D40N/Y57F/Y119F) with N40D
The experiment in a line: Kinetic parameters kcat and KM for steroid substrate. Format: biochemical.

The test system of data set [6] is Y55F KSI. Described as above. Format: biochemical, Pseudomonas putida. As to conditions: relative to wild type.
The conditions of data set [7]: in solution; ref Ha et al., 2000; cited from earlier work.
[8] abbreviates: 34 mM potassium phosphate, pH 7.0, 2.5 mM EDTA, 3.3 % methanol, 298 K.

The structures appear in SMILES notation. Where a chain is given by its changes, count along the chain named.

As to `C[C@]12CCc3c(ccc4cc(O)ccc34)[C@@H]1CCC2=O` [equilenin], the Kd at Y30F/Y55F/Y115F/D38N KSI [1] is 0.34 µM; on Y115F/D38N KSI, 0.07 µM; at Y55F/D38N KSI, 0.08 µM; on Y30F/D38N KSI, 0.07 µM; at D38N KSI, 0.031 µM; on Y30F/Y55F/D38N KSI, 0.25 µM. The “decrease in binding energy” value in the data set on Y30F/Y55F/Y115F/D38N KSI [2] lay in the range of 5.44 to 5.86 kJ/mol. Moreover, the “factor by which affinity is lower than that of D38N KSI” value in the data set on Y30F/Y55F/Y115F/D38N KSI [2] is recorded as 9.1–11.

With `C[C@]12CCC(=O)CC1=CC[C@@H]1[C@@H]2CC[C@]2(C)C(=O)CC[C@@H]12` [5-AND, 5-androstene-3,17-dione], the Relative kcat with wild-type KSI was 1; in the data set with Y30F KSI [4], 0.84; with Y30F/Y55F KSI it was 0.50; at Y115F KSI (relative to wild type) it was 0.68; on Y30F/Y55F/Y115F KSI (relative to wild type), 0.57; in the data set on Y55F KSI [6], 0.17. The “factor of decrease in kcat relative to the wild-type KSI” value in the data set with Y30F KSI [3] is 1.2; in the data set with Y55F KSI [5], 6. Further, the figures for the Michaelis constant (Km) at Y115F KSI (setting [8]) and at Y30F/Y55F/Y115F KSI (setting [8]) were 41.7 ± 2 µM and 77.3 ± 5.6 µM, respectively. The kcat result is “(14.5 ± 0.4) × 10^3 s^−1” at Y115F KSI (setting [8]) and “(12.2 ± 0.2) × 10^3 s^−1” on Y30F/Y55F/Y115F KSI (setting [8]). Further, the “pKa of the C4 proton” value in data set [7] is recorded as 12.7.

`C[C@]12CC[C@@H]3c4ccc(O)cc4CC[C@H]3[C@@H]1CCC2=O` [estrone]: in the data set with Y30F/Y55F/Y115F/D38N KSI [2], the “decrease in binding energy” value is 5.44 to 5.86 kJ/mol and the “factor by which affinity is lower than that of D38N KSI” value is reported as 9.1–11. On D38N KSI, this molecule displayed a Kd of 0.11 µM.

In general, Kd refers to the equilibrium constant for the complex coming apart. A higher Kd goes with a looser complex. A word on the Km: it is the substrate concentration at which the rate is half of its maximum.
